The values below come from the RNAGym collection of RNA variant scans (doi:10.1126/science.aae0568).

Fewer inactive variants are shown than the library holds.

Sequences and labels used below:
B1: tRNA (parent)
chain: GUUCCGUUGGCGUAAUGGUAACGCGUCUCCCUCCUAAGGAGAAGACUGCGGGUUCGAGUCCCGUACGGAACG

The variants in the data set derive from B1. Briefly: yeast fitness relative to wild type (ratio to wild type); higher = fitter; tRNA-Arg(CCU), competitive growth, 37 C, YPD. In short, it runs like this:
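The tRNA-Arg(CCU) gene variants were made by chemical synthesis with a 3% per-site mutation rate at 69 sites and inserted at the native genomic locus of Saccharomyces cerevisiae. After pooling, the strains were competed in YPD at 37°C for 24 hours in six parallel replicates. Gene amplicons from the start population and each end population were read by 100-nucleotide paired-end sequencing, and Darwinian fitness relative to wild type was taken from genotype frequency changes. Genotypes needed ≥ 100 starting reads, and estimates < 0.5 were set to 0.5.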
For GUUCCGUUGGCGUUAUGGUAACGGGUCUCCCUCCUAAGGAGAAGACUGCGGGUUCGAAUCCCGUACGGAACG [A14U C24G G58A], the yeast fitness worked out at 0.561.

For GUUCCGUUGGCGUUAUGGUAACGCGUCUCCCUGCUAAGGAGCAGACUGUGGGUUGGAGUCCCGUACGGAACG [A14U C33G A42C C49U C55G], the yeast fitness is at most 0.5.

GUUCCGUUGGCGUUAUGGUAACGCGUCUCACUCCUAAGGAGAAGACUGCGGGUUAGAGUCCAGUACGGAACG [A14U C30A C55A C62A]: the yeast fitness was 0.578.

In the case of GUUCCGUUGGCGUUAUGGUAACGUGUCUCCCUACUAAGGAGAACACCGCGGGUUCGAGUCCCGUACGGAACG [A14U C24U C33A G44C U47C], the yeast fitness was determined as 0.534.

For GUUCCGUUGGCGUUAUGGUAACGCGUCUGCCUCCUAAGGAGAAGACUGCGAGUUCGAGUCCCGUAGGGAACG [A14U C29G G51A C66G], the yeast fitness is at most 0.5.

Regarding GUUCCGUUGGCGUUAUGGUAACGCGUCUCACCCCUAAGGAGAAGACUGCGGGUUCGAGUCCCGUACGGAACG [A14U C30A U32C], the yeast fitness was at most 0.5.

As for GUUCCGUUGGCGUUAUGGUAACGCGUCUCACUCCUAAGGAGACGACUGCGGGUUCGAGUCCCAUACGGAACG [A14U C30A A43C G63A], the yeast fitness was at most 0.5.

On to GUUCCGUUGGCGUUAUGGUAACGCGUUUCCCUUCUAAGGAGAAGACUGCGAGUUCGAGUCCCGUACAGAACG [A14U C27U C33U G51A G67A], for which the yeast fitness was at most 0.5.

Turning to GUUCCGUUGGCGUUAUGGUAACGCGUUUCCCUCCUAAGGAGAAGACUGCGGGUUGGAGUCCCGUACGCAACG [A14U C27U C55G G68C], the yeast fitness was at most 0.5.

As for GUUCCGUUGGCGUUAUGGUAACGCGUGUCCCUCCUAAGGAGAAGACUGCGGGUUCGUGUCCCGUACGGAACG [A14U C27G A57U], the yeast fitness amounted to 0.527.

As to GUUCCGUUGGCGUUAUGGUAACGCGUAUCCCUCCUAAGGAGAAGACUGCGGGUUCGAGUCCGGUACGGAACG [A14U C27A C62G], the yeast fitness was 0.667.

On to GUUCCGUUGGCGUUAUGGUAACGCGUCUCUCUCCUAGGGAGAAGACUGCGGGUUCGAGUCCCGUACGGAGCG [A14U C30U A37G A70G], for which the yeast fitness was at most 0.5.

Turning to GUUCCGUUGGCGUUAUGGUAACGCGUCUCCUUCAUAAGGAGAAGACUGCGGGUUCGAGUCCCGAACGGAACG [A14U C31U C34A U64A], the yeast fitness is at most 0.5.

Turning to GUUCCGUUGGCGUUAUGGUAACGCGUCUCGCUCCUAAGGAGAAGACUGCGGGUUCGAGUCCGGUACGGAACG [A14U C30G C62G], the yeast fitness is 0.573.

GUUCCGUUGGCGUUAUGGUAACGCGUCUCCGUCCUAAGGAGAAGACUGCGGGUUCGAGUCGCGUACGGGACG [A14U C31G C61G A69G]: the yeast fitness is at most 0.5.

With GUUCCGUUGGCGUUAUGGUAACGCGUCUCCCUUCUAAGGAGAAGACUGCGGGUUCGAGUCCCGUACGGAACG [A14U C33U], the yeast fitness was at most 0.5.

Take GUUCCGUUGGCGUUAUGGUAACGCGUCUCCCUGCUAAGGAGAAGACUGCGGGUUCGAGUCCCGUACGGAACG [A14U C33G]: the yeast fitness was at most 0.5.

As to GUUCCGUUGGCGUUAUGGUAACGCGUCUCCCUACUAAGGAGAAGACUGCGGGUUCGAGUCCCGUACGGAACG [A14U C33A], the yeast fitness stood at 0.629.

Turning to GUUCCGUUGGCGUUAUGGUAACGCGUCUCUCCCCUAAGGAGAAGACUGCGGGUUCGAGUCCCGGACGGAACG [A14U C30U U32C U64G], the yeast fitness was at most 0.5.

For the variant GUUCCGUUGGCGUUAUGGUAACGUGUCUCCCUACUAAGGAGAACACCGCGGGUUCGAGUCCCGGACGGAACG [A14U C24U C33A G44C U47C U64G], the yeast fitness is at most 0.5.

On to GUUCCGUUGGCGUUAUGGUAACGCGUCUCUCUCCUAAGGAGAAGAUUGCGGCUUCGAGUCCCGUACGGUACG [A14U C30U C46U G52C A69U], for which the yeast fitness is at most 0.5.

Regarding GUUCCGUUGGCGUUAUGGUAACGUGUCUCCCUGCUAAGGAGAAGACUGCGGGUUCGAGUCCCGUUUGGCACG [A14U C24U C33G A65U C66U A69C], the yeast fitness is at most 0.5.

GUUCCGUUGGCGUUAUGGUAACGCGUCUCUAUCCUAAGGAGAAGACUGCGGGUUCGAGUCCCCUACGGAACG [A14U C30U C31A G63C]: the yeast fitness is at most 0.5.

For the variant GUUCCGUUGGCGUUAUGGUAACGCGUCUUCCUCCUAUGGAGAAGACUGCGGGUUCGAGUCCCGUACGGUACG [A14U C29U A37U A69U], the yeast fitness was at most 0.5.

Regarding GUUCCGUUGGCGUUAUGGUAACGCGUUUGCUUCCUAAGGAGAAGACUGCGGGUUCGAGUCCCGUACGGAACG [A14U C27U C29G C31U], the yeast fitness is at most 0.5.

Turning to GUUCCGUUGGCGUUAUGGUAACGCGUCUCUCUCCUAAGGAGAAGAUUGCGGCUUCGAGUCCCGUACGGAACG [A14U C30U C46U G52C], the yeast fitness is at most 0.5.

For GUUCCGUUGGCGUUAUGGUAACGCGUCUCUCUCCUAAGGAGAAGACUGCGGGAUCGAGUCCCGUACGGAACG [A14U C30U U53A], the yeast fitness is at most 0.5.

As for GUUCCGUUGGCGUUAUGGUAACGCGUCUCCCUCAUAAGGAGAAGACUACGGGUUCGAGCCCCGUACGGAACG [A14U C34A G48A U59C], the yeast fitness amounted to 0.541.

As to GUUCCGUUGGCGUUAUGGUAACGUGUCUCCCUCCUAAGGAGAAGACUCCGGGUUCGAGUCCUGUACGGACCG [A14U C24U G48C C62U A70C], the yeast fitness was at most 0.5.

Turning to GUUCCGUUGGCGUUAUGGUAACGCGUUUGCUUCCUAAGGAGAAGACUGCGGGUUCGAGUCGCGUACGGAACG [A14U C27U C29G C31U C61G], the yeast fitness was at most 0.5.

As to GUUCCGUUGGCGUUAUGGUAACGUGUCUCCCUCUUAAGGAGAAGACUGGGGGUUCGAGUCCCGUACGGAACG [A14U C24U C34U C49G], the yeast fitness is at most 0.5.

In the case of GUUCCGUUGGCGUUAUGGUAACGCGUCUCACUCCUAAGGAAAAGACUGCGGGUUCCAGUCCCGUACGGAACG [A14U C30A G41A G56C], the yeast fitness is at most 0.5.

As for GUUCCGUUGGCGUUAUGGUAACGGGCCCCCCUCCUAAGGAGAAGUCUGAGGGUUCGAGUCCCGUACGGAACG [A14U C24G U26C U28C A45U C49A], the yeast fitness was at most 0.5.

GUUCCGUUGGCGUUAUGGUAACGUGUCUCCCUCCUAAGGAGAAGACUCCGGGUUCGAGUCCCGUACGGAACG [A14U C24U G48C]: the yeast fitness is at most 0.5.

Consider GUUCCGUUGGCGUUAUGGUAACGCGUCUCAGUCCUAAGGACAAGACUGCGGGUUCGAGUCCCGUACGGAUCG [A14U C30A C31G G41C A70U], for which the yeast fitness is at most 0.5.

With GUUCCGUUGGCGUUAUGGUAACGGGUCUCCCUCCUAAGGAAAAAACUGCGGGAUCGAGUCCCGUAUGGAACG [A14U C24G G41A G44A U53A C66U], the yeast fitness worked out at 0.533.

Turning to GUUCCGUUGGCGUUAUGGUAACGCGUCUCUCUCCUAAGGAGGAGACUGCGGGUUCGAGUCCCGUACGGAACG [A14U C30U A42G], the yeast fitness is at most 0.5.

As to GUUCCGUUGGCGUUAUGGUAACGCGUCUCUCUCCUAAGGAGCAGACUGCGGGUUCGAGUCCCGUACGGAACG [A14U C30U A42C], the yeast fitness was at most 0.5.
